Screening data (PubChem)
PLK1 inh = blocks human PLK1 kinase activity | 97,000 tested, 0.53% active | P53350 | inhibition, % at 10 µM | recombinant PLK1 kinase, TR-FRET peptide phosphorylation | AID 619;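 active = inhibition of 50% or more in the single-concentration screen; inactive = inhibition below 50%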;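 note: 0% = DMSO max control and 100% = H-89 dihydrochloride min control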
Target sequence (P53350 whole entry, looked up): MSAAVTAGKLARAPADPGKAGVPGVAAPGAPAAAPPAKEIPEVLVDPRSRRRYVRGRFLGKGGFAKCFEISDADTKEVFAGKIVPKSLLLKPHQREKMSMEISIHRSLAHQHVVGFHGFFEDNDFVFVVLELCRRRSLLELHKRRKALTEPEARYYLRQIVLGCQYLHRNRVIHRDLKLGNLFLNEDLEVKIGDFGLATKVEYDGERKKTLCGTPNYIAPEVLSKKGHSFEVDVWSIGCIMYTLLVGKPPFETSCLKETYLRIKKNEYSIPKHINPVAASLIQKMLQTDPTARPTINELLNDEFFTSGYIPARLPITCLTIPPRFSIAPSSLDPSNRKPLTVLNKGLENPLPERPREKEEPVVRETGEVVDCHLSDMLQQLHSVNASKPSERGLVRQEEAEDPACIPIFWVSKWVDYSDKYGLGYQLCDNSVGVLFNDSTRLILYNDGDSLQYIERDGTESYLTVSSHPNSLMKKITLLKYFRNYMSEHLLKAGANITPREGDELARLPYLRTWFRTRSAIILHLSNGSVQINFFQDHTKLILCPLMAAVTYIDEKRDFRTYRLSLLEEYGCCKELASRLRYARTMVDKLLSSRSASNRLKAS
PLK1 PBD inh = inhibitors of human Plk1 polo box domain binding. P53350. Plk1 PBD phosphopeptide binding, fluorescence polarization. inhibition, %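 (tested at about 20 µM)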. 97,000 tested, 0.13% active. AID 693; in the data active = inhibition above about 34%, passing the limit was not always enough
PostGolgi ctrl = growth of the yeast control strain, post-Golgi counter-screen; efflux-deficient yeast background strain, growth absorbance A615, 16 h; inhibition, % at 10 µM; 98,000 tested, 5% active; AID 738
EphB4 antag = EphB4-ephrin-B2 interaction antagonism; P54760; EphB4 LBD / TNYL-RAW-Alexa532 peptide, fluorescence polarization; inhibition, % at 7 µM; 97,000 tested, 0.15% active;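 active = inhibition above the screen-wide mean inhibition plus 3 SD, cut at about 15% in these data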;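 note: 0% = DMSO wells and 100% = excess unlabeled TNYL-RAW peptide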
PostGolgi yeast = growth inhibition of a yeast mutant, post-Golgi transport screen; post-Golgi transport phenotypic cell assay; inhibition, % at 10 µM; 98,000 tested, 0.9% active;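 note: yeast cells grown in 1536-well plates; yeast grown about 18 h at 30C before absorbance read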
Rev-RRE block = disrupts HIV-1 Rev binding to RRE RNA | P05866 | Rev peptide-RRE RNA binding, FRET | inhibition, % at 8 µM | 97,000 tested, 0.79% active;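 active = inhibition above the screen-wide mean plus 3 SD, cut at about 35% in these data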;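 note: 0% = median DMSO wells and 100% = median Neomycin B control wells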
Target sequence (P05866 whole entry, looked up): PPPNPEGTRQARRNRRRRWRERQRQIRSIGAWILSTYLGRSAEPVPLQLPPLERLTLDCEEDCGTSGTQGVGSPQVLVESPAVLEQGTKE
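Assay system: labelled RRE RNA duplex and labelled Rev peptide / Medium: HEPES pH 7.5 salt buffer with EDTA / Reagent: labelled Rev peptide / Schedule: 5 + 15 min at 25 °C / Signal: FRET, excitation 480 nm, emission 540 nm donor and 671 nm acceptor / Benchmarks: DMSO and neomycin B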
Numbers without * were called inactive; x = not tested or not shown; [ ] = another dose, or the depositor's remark. Rows were chosen to be rich in hits. Some 6.4% of all compounds tested hit in one or more screens of this group. Cut-off read from the data, not from the text of the source, unless noted: active = inhibition above about 30%; inactive = the rest.

SMILES	PLK1 inh	PLK1 PBD inh	PostGolgi ctrl	EphB4 antag	PostGolgi yeast	Rev-RRE block
Cc1cc(C)c2c(=O)[nH]c(SCC(=O)N(C)C)nc2n1	1.2	-5.6	16.9	-2.8	35.9*	5.1
CC(=O)c1sc2nc(-c3cccs3)cc(C(F)(F)F)c2c1N	-12.9	-21.2	5.3	-1.7	3.4	106.9*[fluorescence artefact?]
O=C(c1ccco1)N(CCC(c1ccccc1)c1ccco1)Cc1ccc(F)cc1 (centres undefined)	-4.5	-23.6	39.8*	1.0	-5.1	-0.8
O=C(CN1CCC(O)(c2ccc3c(c2)OCO3)CC1)OC1CCCCC1	-8.9	7.3	40.6*	0.0	-5.0	3.2
Cc1ccc(CN2CCSc3ccc(C(=O)N4CCN(c5ncccn5)CC4)cc32)cc1	x	x	64.4*	x	2.0	x
O=C(COc1ccc(S(=O)(=O)NC2CCCC2)cc1)N1CCCCCC1	-13.2	19.0	8.7	5.1	3.5	1.8
O=C(O)c1ccc2c(c1)-c1nc3ccccc3n1C2=O	-7.2	-9.8	-13.1	2.9	-9.9	8.6
Cc1[nH]nc(SCC(=O)N2CCCCC2)c1[N+](=O)[O-]	-2.9	-31.9	5.3	-4.4	7.5	5.1
Cc1cc(C)n(C(=O)CNC(=O)C2COc3ccccc3O2)n1 (centres undefined)	x	x	4.0	x	-0.7	x
COc1ccc(N2C(=O)C3CCCN3C2=O)cc1 (centres undefined)	-10.7	4.2	10.8	4.4	-1.4	1.6
Cc1ccc(OCCCC(=O)Nc2ccc(Br)cc2)cc1	-5.0	-9.9	5.8	-2.6	-4.7	2.5
CCC(C)[C@@H](NC(=O)OC(C)(C)C)c1nnc(S(=O)(=O)Cc2cccc(C)c2)o1 (some centres undefined)	-8.2	-22.2	51.6*	-0.8	14.9	-1.9
Cc1cnc(NC(=O)CCCc2nc3ccccc3s2)s1	-4.7	-17.9	21.1	1.1	-2.7	5.0
CCOc1ccccc1OC(=O)c1ccco1	-13.2	-17.6	35.9*	2.3	-2.2	9.2
Cc1ccccc1N=C(NOCc1ccc(Cl)cc1Cl)c1nonc1N	-4.6	5.1	35.5*	-8.6	-4.7	22.7
CCCn1c(=S)[nH]c2cc(C(=O)N3CCCC(C(=O)OCC)C3)ccc2c1=O (centres undefined)	6.8	-13.8	8.7	2.6	-0.3	0.0
O=S(=O)(N/N=C1\CC(c2ccccc2)Oc2ccccc21)c1ccccc1 (centres undefined)	-8.2	12.5	19.6	-4.9	2.6	-5.6
O=C(NC1CC1)c1cc(-c2ccccn2)nc2ccccc12	-4.6	6.8	34.1*	0.3	0.9	4.9
CCN(C(=O)CN1CCN(c2ccc(OC)cc2)CC1)c1c(N)n(Cc2ccccc2)c(=O)[nH]c1=O	-6.2	-10.3	3.1	-4.2	23.4	0.8
CC(C)(C)n1nnnc1C(c1cccs1)N1CCN(c2ccccc2)CC1 (centres undefined)	-4.2	-11.1	35.9*	-2.5	8.2	3.7
Nc1c2c(nc3ccn(Cc4ccccc4)c(=O)c13)CCC2	-6.1	-8.2	44.5*	2.4	11.2	-7.2
Cc1nn(-c2ccccn2)c(C)c1Oc1ccccc1O	-3.2	-42.6	0.3	1.2	34.5*	0.2
O=C(CSCC(=O)N1CCCCC1)Nc1nc(-c2cccs2)cs1	-8.4	-1.9	20.1	-0.5	-2.4	6.0
CCn1c(COc2ccc3c(c2)OCO3)nnc1SCC(=O)c1ccc(Cl)cc1	-0.4	4.5	18.3	4.9	-9.7	8.2
COc1ccccc1N1CCN(C(=O)c2cc(-c3ccc(Cl)cc3)on2)CC1	-8.5	-5.8	39.6*	0.9	-2.8	3.4
SMILES	PLK1 inh	PLK1 PBD inh	PostGolgi ctrl	EphB4 antag	PostGolgi yeast	Rev-RRE block
O=C(CNC(=O)c1cccs1)c1ccc(F)cc1	-16.6	-16.8	x	-1.8	x	6.0
Cc1nc2ccc(Br)cn2c(=O)c1Cl	3.9	-7.4	-0.6	-1.1	11.5	5.3
CC1CCN(CCOCCOc2ccc(Cl)cc2Br)CC1	-9.7	-8.1	26.6	-2.2	22.1	0.0
Cc1ccc2cc(CN(Cc3ccco3)C(=O)C3CCCCC3)c(=O)[nH]c2c1C	-11.2	23.1	35.2*	-6.4	13.2	7.2
CCCN(CC1CC1)S(=O)(=O)c1ccc(-n2cnnn2)c(OC)c1	-8.3	2.2	7.5	-3.0	15.8	7.7
CCOC(=O)N1CCN(C(=O)c2ccc(NC(=O)c3ccc(C)cc3)cc2)CC1	-8.0	-16.2	-3.6	8.5	-5.8	0.8
O=C(c1cc(-c2cccs2)on1)N1CCN(c2ccccc2)CC1	-0.8	-11.5	13.7	-2.5	4.6	1.8
CCOC(=O)c1cc(-c2ccccc2)nc2c1c(C)nn2-c1ccccn1	-7.0	-4.3	41.7*	-2.2	-3.4	-4.8
CSC1=C(C#N)C(c2ccccc2C)C(C#N)=C(N)N1 (centres undefined)	-11.8	-19.8	49.9*	4.4	1.6	3.7
CCc1ccc(-c2cn(-c3nc(C)cc(C)n3)c(=N)o2)cc1	-4.5	1.5	10.5	5.2	9.9	14.0
Cc1ccc(-n2nnnc2SCc2ccccn2)cc1C	-9.2	18.5	-0.5	5.3	5.8	2.6
COc1cccc(-c2cnc(NCc3cc(Cl)ccc3O)n2C)c1	3.9	24.9	71.0*	-5.2	-7.1	-0.2
O=[N+]([O-])c1ccc(/C=N/Nc2nc(N3CCCCC3)nc(N3CCCCC3)n2)o1	-7.5	6.6	49.1*	6.0	11.8	23.4
COc1ccc(S(=O)(=O)N2CCC(n3cnc4cc(C(F)(F)F)ccc43)CC2)cc1	x	x	40.7*	x	-1.6	x
COc1ccccc1C(=O)Nc1c2c(nn1-c1cccc(C)c1C)CS(=O)C2 (centres undefined)	-4.7	-13.8	3.7	0.3	-3.6	0.1
O=C(CNC(=O)OCc1ccccc1)NCC(=O)N1CCCC1C(=O)OCc1ccccc1 (centres undefined)	-3.0	5.3	-6.2	4.0	2.8	-0.4
Cc1ccccc1CS(=O)(=O)c1nnc([C@H](Cc2ccccc2)NC(=O)OC(C)(C)C)o1	-1.8	-25.4	51.0*	4.3	36.5*	8.9
CCCCCn1c(CN2CCN(c3cc(Cl)ccc3C)CC2)nc2c1c(=O)[nH]c(=O)n2C	3.8	-7.4	55.8*	1.5	-1.6	8.6
CCCCCCOC(=O)C(C#N)c1nc2ccccc2nc1N1CCOCC1 (centres undefined)	-8.1	9.3	16.0	-7.1	-7.5	2.9
CCCCNC(=O)CSc1nnc(Cc2ccccc2)n1CC	-13.5	17.1	x	7.1	x	2.4
CC(NC(=O)CSc1nnc(COc2ccccc2)o1)c1ccccc1 (centres undefined)	-5.9	-3.2	1.6	-0.2	-1.1	1.8
O=C(Nc1ccc(F)cc1)c1ccccc1F	-9.5	-30.6	-0.5	-9.9	29.0	4.5
Cc1ccc(C)c(N2CCN(C(=O)COc3cc(=O)n(C)c4ccccc34)CC2)c1	-1.2	-29.0	38.3*	1.0	1.9	0.2
CCOc1nc(Nc2ccc(OC)c(Cl)c2)nc(OCC)n1	-8.6	7.4	35.7*	-4.2	14.1	15.1
Cc1ccc2[nH]c(=O)c(CN(CCN3CCOCC3)C(=O)Nc3ccccc3F)cc2c1	-10.0	-9.6	46.1*	4.3	-0.2	10.8
